Laboratory results published in ChEMBL document CHEMBL1955833, “Wnt inhibition correlates with human embryonic stem cell cardiomyogenesis: a structure-activity relationship study based on inhibitors for the Wnt response” (J Med Chem, 2012).

Tests used:
[1] = Cardiogenic activity in human embryonic stem cells at 2 uM by MYH6 reporter gene assay relative to control; assay type: functional, Embryonic stem cell
[2] = tested on: HEK-293T; assay: Cytotoxicity against human HEK293T cells at 0.2 to 20 uM after 24 hrs by alamar blue assay; assay type: cell-based
[3] = Inhibition of beta-catenin-dependent canonical Wnt3 pathway in human HEK293T cells by luciferase reporter gene assay; assay type: cell-based; details: HEK-293T
[4] = Cardiogenic activity in human embryonic stem cells at 2.5 uM by MYH6 reporter gene assay relative to control; assay type: functional, Embryonic stem cell
[5] = tested on: H9; assay: Cardiogenic activity in human H9 cells after 14 days by MYH6-mCherry reporter gene assay relative to 4-[(1R,2S,6R,7S)-3,5-dioxo-4-azatricyclo[5.2.1.0~2,6~]dec-8-en-4-yl]-N-quinolin-8-ylbenzamide; assay type: functional
Method in brief: (§1)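 hESC embryoid bodies grown to day 4, dissociated to single cells and plated in 384-well format with serial compound dilutions. At day 10 switched to serum-free medium with T3. At day 14 moved to PBS and imaged for red fluorescence. Total area and intensity of the MYH6-mCherry reporter were quantified per well and expressed as percent cardiogenesis, with the reference set to 100% at its maximum.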

[6] = Inhibition of beta-catenin-dependent canonical Wnt3A pathway in human HEK293T cells at 1 uM by luciferase reporter gene assay; assay type: cell-based; details: HEK-293T
Method in brief: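 HEK293T cells transiently co-transfected with Super(8x)TOPflash (TCF-firefly luciferase), TK-Renilla luciferase for normalization, and a Wnt3A-expressing vector to activate the pathway. Compounds tested at a single concentration of 1 μM, alongside untreated and DMSO vehicle controls. Firefly signal normalized to Renilla.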

[7] = Half life in phosphate buffer pH 7.4 at 10 uM by HPLC analysis; assay type: physicochemical
Method in brief: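 Degradation followed by HPLC, and half-life determined where degradation occurred.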

[8] = tested on: H9; assay: Cardiogenic activity in human H9 cells at 10 uM after 14 days by MYH6-mCherry reporter gene assay relative to 4-[(1R,2S,6R,7S)-3,5-dioxo-4-azatricyclo[5.2.1.0~2,6~]dec-8-en-4-yl]-N-quinolin-8-ylbenzamide; assay type: functional; method in brief: as §1

Row | IC50 [3] [nM] | half-life at 10 µM [7] [min] | SMILES | fold change (FC) [1] | Activity [2] | fold change (FC) [4] | Activity [5] | inhibition [6] [%] | Activity ([5]; record 2) [%] | Activity [8] [%]
1 | 51 | – | Oc1nc(-c2ccc(C(F)(F)F)cc2)nc2c1CSCC2 | 1000 | Non-toxic | – | – | – | – | –
2 | 538 | – | Cc1ccc2nc(NC(=O)CSc3nc4c(c(=O)n3-c3ccc(F)cc3)SCC4)sc2c1 | – | Non-toxic | 1000 | – | – | – | –
3 | 119 | 228 | O=C(Nc1ccc(N2C(=O)[C@@H]3[C@@H]4CC[C@@H](C4)[C@@H]3C2=O)cc1)c1cccc2cccnc12 | – | – | – | 1% | 91 | – | –
4 | 93 | – | O=C1[C@@H]2[C@@H]3CC[C@@H](C3)[C@@H]2C(=O)N1[C@H]1CC[C@H](C(=O)Nc2cccc3ccncc23)CC1 | – | – | – | Dose-dependent effect | 91 | 25 | 24
